Test results: ChEMBL document CHEMBL1153738 (J Nat Prod, 2009)
≈ marks a conversion by molar mass, not a printed value.

What was measured:
[1] = target: T1, Neuropeptide Y receptor type 1 (Homo sapiens) (UniProt P25929); experiment: Displacement of [3H]NPY from neuropeptide Y1 receptor in human SK-N-MC cells at 10 ug/ml after 60 mins by scintillation counting; format: cell-based
T1 sequence (whole entry): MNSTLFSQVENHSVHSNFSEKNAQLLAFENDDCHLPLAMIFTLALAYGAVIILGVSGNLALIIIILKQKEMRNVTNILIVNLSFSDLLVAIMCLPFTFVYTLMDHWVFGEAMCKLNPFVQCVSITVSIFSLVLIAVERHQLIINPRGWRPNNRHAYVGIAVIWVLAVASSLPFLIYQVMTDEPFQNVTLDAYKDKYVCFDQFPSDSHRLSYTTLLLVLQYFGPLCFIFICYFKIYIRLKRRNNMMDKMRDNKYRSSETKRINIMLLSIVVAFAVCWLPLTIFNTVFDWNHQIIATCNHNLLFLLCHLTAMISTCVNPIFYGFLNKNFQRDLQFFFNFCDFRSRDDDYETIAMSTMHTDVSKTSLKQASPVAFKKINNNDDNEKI
Summary of the method: (§1)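 SK-N-MC neuroblastoma cells, which natively express Y1, were grown to confluence, PBS-washed and equilibrated 15 min at room temperature in DMEM with 0.5% BSA. […] Steps were 30 min each at 37 °C, followed by ice, PBS wash, 1 M NaOH lysis for 30 min and scintillation counting. Results are % specific binding.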

[2] = target: T2, Endothelin-1 receptor (Homo sapiens) (UniProt P25101); experiment: Displacement of [3H]BQ-123 from human ETA receptor in human SK-N-MC cells at 100 ug/ml after 60 mins by scintillation counting; format: cell-based
T2 sequence (whole entry): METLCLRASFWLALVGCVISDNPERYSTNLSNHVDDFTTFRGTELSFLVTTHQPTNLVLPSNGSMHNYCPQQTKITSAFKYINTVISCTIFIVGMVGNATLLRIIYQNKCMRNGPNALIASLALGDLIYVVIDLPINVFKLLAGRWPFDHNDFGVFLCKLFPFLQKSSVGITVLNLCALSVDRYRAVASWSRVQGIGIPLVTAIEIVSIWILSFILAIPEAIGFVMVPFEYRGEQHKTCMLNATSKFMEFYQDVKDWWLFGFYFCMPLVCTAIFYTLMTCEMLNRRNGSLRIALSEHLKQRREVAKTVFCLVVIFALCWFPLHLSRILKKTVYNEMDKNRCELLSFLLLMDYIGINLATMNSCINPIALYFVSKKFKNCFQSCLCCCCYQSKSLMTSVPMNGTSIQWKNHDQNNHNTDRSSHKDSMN
Summary of the method: (§2)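 Confluent human neuroblastoma SK-N-MC cells, which naturally express ETA, were PBS-washed and held 15 min at room temperature in DMEM with 0.1% BSA. […] Preincubation and incubation were 30 min each at 37 °C. Cells were then put on ice, washed, lysed in 1 M NaOH for 30 min and counted by scintillation. Results are % of specific binding.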

[3] = target: T1, Neuropeptide Y receptor type 1 (Homo sapiens); experiment: Displacement of [3H]NPY from neuropeptide Y1 receptor in human SK-N-MC cells at 100 ug/ml after 60 mins by scintillation counting; format: cell-based; summary of the method: as §1
[4] = target: T2, Endothelin-1 receptor (Homo sapiens); experiment: Displacement of [3H]BQ-123 from human ETA receptor in human SK-N-MC cells at 10 ug/ml after 60 mins by scintillation counting; format: cell-based; summary of the method: as §2
[5] = test system: Plasmodium falciparum; experiment: Antimalarial activity against Plasmodium falciparum D6 after 24 hrs by microtiter plate assay; format: functional, organism-based; conditions: D6, 24 h
[6] = test system: Plasmodium falciparum; experiment: Antimalarial activity against Plasmodium falciparum W2 after 24 hrs by microtiter plate assay; format: functional, organism-based; conditions: W2, 24 h

| Compound | Activity [1] [%] | Activity [2] [%] | Activity [3] [%] | Activity [4] [%] | IC50 [5] [µg/mL] | IC50 [6] [µg/mL] |
| --- | --- | --- | --- | --- | --- | --- |
| O=C1C2=C(C3=NCCc4c[nH]c1c43)C1(C=C(Br)C(O)C(Br)=C1)CCN2 (stereo unspecified) | 82 | 100 | 29 | 100 | – | – |
| Nc1nc([C@H]2[C@H](CNC(=O)c3cc(Br)c[nH]3)[C@@H](CNC(=O)c3cc(Br)c[nH]3)[C@@H]2c2c[nH]c(N)n2)c[nH]1 | 95 | 80 | 12 | 100 | – | – |
| CC/C=C/C(CC)CCC[C@@]1(CC)C[C@H](CC)[C@H](CC(=O)OC)OO1 (stereo partly specified) | 100 | 88 | 100 | 100 | – | – |
| CC(=O)OC(C)C(OC(C)=O)C(CCCCCCCCCCCCC1=CC(C)OC1=O)C(=O)O (stereo unspecified) | 100 | 79 | 86 | 98 | – | – |
| Nc1ncc(C2=CCNC(=O)c3[nH]c(Br)c(Br)c32)[nH]1 | 100 | 68 | 81 | 78 | – | – |
| N=C(NCCCCCCNC(=N)NC(=N)Nc1ccc(Cl)cc1)NC(=N)Nc1ccc(Cl)cc1 | 100 | 79 | 81 | 100 | – | – |
| C/C=C1\NC(=O)[C@H](Cc2ccccc2)NC(=O)[C@@H](C(C)C)NC(=O)[C@@H]([C@@H](C)CC)NC(=O)[C@H](NC(=O)[C@H](NC(=O)[C@H](CCCN)NC(=O)[C@H]2CCCN2C(=O)[C@H](NC(=O)[C@@H](NC(=O)[C@@H](NC(=O)[C@H](NC(=O)CCCC(C)(C)O)C(C)C)[C@@H](C)O)C(C)C)C(C)C)[C@@H](C)CC)[C@H](C)OC(=O)[C@H](C(C)C)NC1=O | – | – | – | – | 1.5 (≈ 1 µM) | 1.2 (≈ 0.803 µM) |
| CN(C)CCc1c[nH]c2ccc(Br)cc12 | 100 | 89 | 76 | 97 | – | – |
| CN(C)CCc1c[nH]c2cc(Br)c(Br)cc12 | 100 | 62 | 17 | 100 | – | – |
| O=C1C[C@H]2S[C@H]3C[C@]2(C=C1Br)C1=C(N3)C(=O)c2[nH]cc3c2C1=NCC3 | 90 | 79 | 40 | 100 | – | – |
| CC(C)C[C@H]1NC(=O)[C@@H](Cc2ccccc2)NC(=O)[C@@H](CC(C)C)NC(=O)[C@H](NC(=O)[C@@H](Cc2ccccc2)NC(=O)C(C)C)[C@H](C)OC(=O)[C@H](CO)NC(=O)[C@@H]([C@H](C)O)NC1=O | 100 | 96 | 18 | 99 | – | – |
| CC/C=C/C(CC)CCC[C@@]1(CC)C[C@H](CC)[C@H](CC(=O)O)OO1 (stereo partly specified) | 100 | 68 | 56 | 100 | – | – |
